Measured values published in ChEMBL document CHEMBL1142188, “Fitness costs of fluoroquinolone resistance in Streptococcus pneumoniae” (2007).
Converted amounts (≈) assume the structure as drawn.

What was measured:
Streptococcus pneumoniae [1] = experiment: Antimicrobial activity against Streptococcus pneumoniae R6 transformants with parC D83Y mutation; assay type: functional
How it was run: (§1)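 MIC by Etest on tryptic soy agar with 5% sheep blood, incubated overnight at 35°C, or by serial dilution in Mueller-Hinton broth with 5% horse blood per CLSI protocols. Each assay was run twice. Strains were R6 or R6 transformed with QRDR alleles from levofloxacin-resistant clinical isolates, with mutations confirmed by PCR sequencing.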

Streptococcus pneumoniae [2] = experiment: Antimicrobial activity against Streptococcus pneumoniae R6 transformants with parC D83Y and gyrA E85K mutation in presence of reserpine
Streptococcus pneumoniae [3] = experiment: Antimicrobial activity against Streptococcus pneumoniae R6 transformants with parC D83Y and gyrA S81Y mutation in presence of reserpine
Streptococcus pneumoniae [4] = experiment: Antimicrobial activity against Streptococcus pneumoniae R6 transformants with gyrA S81Y mutation in presence of reserpine
Streptococcus pneumoniae [5] = experiment: Antimicrobial activity against Streptococcus pneumoniae R6 transformants with gyrA S81F mutation in presence of reserpine
Streptococcus pneumoniae [6] = experiment: Antimicrobial activity against Streptococcus pneumoniae R6 transformants with parC S79F and gyrA S81F mutation in presence of reserpine
Streptococcus pneumoniae [7] = experiment: Antimicrobial activity against Streptococcus pneumoniae R6 transformants with parC S79F and gyrA S81F mutation; assay type: functional; how it was run: as §1
Streptococcus pneumoniae [8] = experiment: Antimicrobial activity against Streptococcus pneumoniae R6 transformants with parC S79Y and gyrA S81F mutation in presence of reserpine
Streptococcus pneumoniae [9] = experiment: Antimicrobial activity against Streptococcus pneumoniae R6 transformants with parE D435N and gyrA E85K mutation in presence of reserpine
Streptococcus pneumoniae [10] = experiment: Antimicrobial activity against Streptococcus pneumoniae R6 transformants with parE D435N mutation in presence of reserpine
Streptococcus pneumoniae [11] = experiment: Antimicrobial activity against Streptococcus pneumoniae R6 transformants with parE D435N and gyrA S81Y mutation; assay type: functional; how it was run: as §1
Streptococcus pneumoniae [12] = experiment: Antimicrobial activity against Streptococcus pneumoniae R6 transformants with parC S79F and gyrA S81Y mutation in presence of reserpine
Streptococcus pneumoniae [13] = experiment: Antimicrobial activity against Streptococcus pneumoniae R6 transformants with parC S79F and gyrA S81Y mutation; assay type: functional; how it was run: as §1
Streptococcus pneumoniae [14] = experiment: Antimicrobial activity against Streptococcus pneumoniae R6 transformants with parC D83Y and gyrA S81Y mutation; assay type: functional; how it was run: as §1
Streptococcus pneumoniae [15] = experiment: Antimicrobial activity against Streptococcus pneumoniae R6 transformants with parC S79Y and gyrA S81F mutation; assay type: functional; how it was run: as §1
Streptococcus pneumoniae [16] = experiment: Antimicrobial activity against Streptococcus pneumoniae R6 transformants with parC D83Y and gyrA E85K mutation; assay type: functional; how it was run: as §1
Streptococcus pneumoniae [17] = experiment: Antimicrobial activity against Streptococcus pneumoniae R6 transformants with parC S79Y and gyrA E85K mutation; assay type: functional; how it was run: as §1
Streptococcus pneumoniae [18] = experiment: Antimicrobial activity against Streptococcus pneumoniae R6 transformants with parC S79F mutation in presence of reserpine
Streptococcus pneumoniae [19] = experiment: Antimicrobial activity against Streptococcus pneumoniae R6 transformants with parE D435N and gyrA S81F mutation in presence of reserpine
Streptococcus pneumoniae [20] = experiment: Antimicrobial activity against Streptococcus pneumoniae R6 transformants with parC S79Y and gyrA E85K mutation in presence of reserpine
Streptococcus pneumoniae [21] = experiment: Antimicrobial activity against Streptococcus pneumoniae R6 transformants with parE D435N and gyrA S81F mutation; assay type: functional; how it was run: as §1
Streptococcus pneumoniae [22] = experiment: Antimicrobial activity against Streptococcus pneumoniae R6 transformants with parC D83Y mutation in presence of reserpine
Streptococcus pneumoniae [23] = experiment: Antimicrobial activity against Streptococcus pneumoniae R6 transformants with parE D435N and gyrA E85K mutation; assay type: functional; how it was run: as §1
Streptococcus pneumoniae [24] = experiment: Antimicrobial activity agaisnt Streptococcus pneumoniae R6 transformants with parC D83Y and gyrA S81F mutation in presence of reserpine
Streptococcus pneumoniae [25] = experiment: Antimicrobial activity against Streptococcus pneumoniae R6 transformants with parE D435N and gyrA S81Y mutation in presence of reserpine
Streptococcus pneumoniae [26] = experiment: Antimicrobial activity against Streptococcus pneumoniae R6 transformants with gyrA S81Y mutation; assay type: functional; how it was run: as §1
Streptococcus pneumoniae [27] = experiment: Antimicrobial activity against Streptococcus pneumoniae R6 transformants with parC S79F and gyrA E85K mutation in presence of reserpine
Streptococcus pneumoniae [28] = experiment: Antimicrobial activity agaisnt Streptococcus pneumoniae R6 transformants with parC S79F and gyrA E85K mutation; assay type: functional; how it was run: as §1
Streptococcus pneumoniae [29] = experiment: Antimicrobial activity against Streptococcus pneumoniae R6 transformants with gyrA S81F mutation; assay type: functional; how it was run: as §1
Streptococcus pneumoniae [30] = experiment: Antimicrobial activity against Streptococcus pneumoniae R6 transformants with parC S79Y mutation in presence of reserpine
Streptococcus pneumoniae [31] = experiment: Antimicrobial activity against Streptococcus pneumoniae R6 transformants with parC D83Y and gyrA S81F mutation; assay type: functional; how it was run: as §1
Streptococcus pneumoniae [32] = experiment: Antimicrobial activity agaisnt Streptococcus pneumoniae R6 transformants with parC S79Y mutation; assay type: functional; how it was run: as §1
Streptococcus pneumoniae [33] = experiment: Antimicrobial activity against Streptococcus pneumoniae R6; assay type: functional; how it was run: as §1
Streptococcus pneumoniae [34] = experiment: Antimicrobial activity against Streptococcus pneumoniae R6 transformants with gyrA E85K mutation; assay type: functional; how it was run: as §1
Streptococcus pneumoniae [35] = experiment: Antimicrobial activity against Streptococcus pneumoniae R6 transformants with parC S79F mutation; assay type: functional; how it was run: as §1
Streptococcus pneumoniae [36] = experiment: Antimicrobial activity against Streptococcus pneumoniae R6 transformants with parE D435N mutation; assay type: functional; how it was run: as §1

Structure (SMILES) | MIC (Streptococcus pneumoniae [1]) [µg/mL] | MIC (Streptococcus pneumoniae [7]) [µg/mL] | MIC (Streptococcus pneumoniae [11]) [µg/mL] | MIC (Streptococcus pneumoniae [13]) [µg/mL] | MIC (Streptococcus pneumoniae [14]) [µg/mL] | MIC (Streptococcus pneumoniae [15]) [µg/mL] | MIC (Streptococcus pneumoniae [16]) [µg/mL] | MIC (Streptococcus pneumoniae [17]) [µg/mL] | MIC (Streptococcus pneumoniae [21]) [µg/mL] | MIC (Streptococcus pneumoniae [23]) [µg/mL] | MIC (Streptococcus pneumoniae [26]) [µg/mL] | MIC (Streptococcus pneumoniae [28]) [µg/mL] | MIC (Streptococcus pneumoniae [29]) [µg/mL] | MIC (Streptococcus pneumoniae [31]) [µg/mL] | MIC (Streptococcus pneumoniae [32]) [µg/mL] | MIC (Streptococcus pneumoniae [33]) [µg/mL] | MIC (Streptococcus pneumoniae [34]) [µg/mL] | MIC (Streptococcus pneumoniae [35]) [µg/mL] | MIC (Streptococcus pneumoniae [36]) [µg/mL] | also measured
O=C(O)c1cn(C2CC2)c2cc(N3CCNCC3)c(F)cc2c1=O [CIPROFLOXACIN] | 3 (≈ 9.05 µM) | 64 (≈ 193 µM) | 64 (≈ 193 µM) | 64 (≈ 193 µM) | 64 (≈ 193 µM) | 64 (≈ 193 µM) | 64 (≈ 193 µM) | 64 (≈ 193 µM) | 32 (≈ 96.6 µM) | < 4 | 2 (≈ 6.04 µM) | 32 (≈ 96.6 µM) | 1 (≈ 3.02 µM) | 32 (≈ 96.6 µM) |  |  |  |  |  | MIC (Streptococcus pneumoniae [2]): 32 µg/mL; MIC (Streptococcus pneumoniae [3]): 32 µg/mL; MIC (Streptococcus pneumoniae [4]): 2 µg/mL; MIC (Streptococcus pneumoniae [5]): 1 µg/mL; MIC (Streptococcus pneumoniae [6]): 32 µg/mL; MIC (Streptococcus pneumoniae [8]): 32 µg/mL; MIC (Streptococcus pneumoniae [9]): < 4 µg/mL; MIC (Streptococcus pneumoniae [10]): 2 µg/mL; MIC (Streptococcus pneumoniae [12]): 32 µg/mL; MIC (Streptococcus pneumoniae [18]): 2 µg/mL; MIC (Streptococcus pneumoniae [19]): 16 µg/mL; MIC (Streptococcus pneumoniae [20]): 32 µg/mL; MIC (Streptococcus pneumoniae [22]): 2 µg/mL; MIC (Streptococcus pneumoniae [24]): 8 µg/mL; MIC (Streptococcus pneumoniae [25]): 32 µg/mL; MIC (Streptococcus pneumoniae [27]): 32 µg/mL; MIC (Streptococcus pneumoniae [30]): 2 µg/mL
COc1c(N2CCNC(C)C2)c(F)cc2c(=O)c(C(=O)O)cn(C3CC3)c12 (centres undefined) [GATIFLOXACIN] | 0.12 (≈ 0.32 µM) | ≥ 4 | ≥ 4 | ≥ 4 | ≥ 4 | ≥ 4 | 2 (≈ 5.33 µM) | ≥ 4 | 2 (≈ 5.33 µM) | 0.25 (≈ 0.666 µM) | 0.25 (≈ 0.666 µM) | ≥ 4 | 0.25 (≈ 0.666 µM) | 4 (≈ 10.7 µM) | 0.12 (≈ 0.32 µM) | 0.12 (≈ 0.32 µM) | 0.25 (≈ 0.666 µM) | 0.12 (≈ 0.32 µM) | 0.12 (≈ 0.32 µM) | 
CO/N=C1\CN(c2nc3c(cc2F)c(=O)c(C(=O)O)cn3C2CC2)CC1CN (centres undefined) [GEMIFLOXACIN] | 0.06 (≈ 0.154 µM) | 0.5 (≈ 1.28 µM) | 0.25 (≈ 0.642 µM) | 0.5 (≈ 1.28 µM) | 0.25 (≈ 0.642 µM) | 1 (≈ 2.57 µM) | 0.5 (≈ 1.28 µM) | 1 (≈ 2.57 µM) | 0.25 (≈ 0.642 µM) | < 0.06 | 0.12 (≈ 0.308 µM) | 1 (≈ 2.57 µM) | 0.12 (≈ 0.308 µM) | 0.12 (≈ 0.308 µM) | 0.06 (≈ 0.154 µM) | 0.03 (≈ 0.077 µM) | 0.06 (≈ 0.154 µM) | 0.06 (≈ 0.154 µM) | 0.06 (≈ 0.154 µM) | 
C[C@H]1COc2c(N3CCN(C)CC3)c(F)cc3c(=O)c(C(=O)O)cn1c23.C[C@H]1COc2c(N3CCN(C)CC3)c(F)cc3c(=O)c(C(=O)O)cn1c23.O [LEVOFLOXACIN] |  | > 32 | > 32 | > 32 | > 32 | > 32 | > 32 | > 32 | > 32 |  | 3 | > 32 |  | > 32 |  |  |  |  |  | 
COc1c(N2C[C@@H]3CCCN[C@@H]3C2)c(F)cc2c(=O)c(C(=O)O)cn(C3CC3)c12 [MOXIFLOXACIN] |  | 8 (≈ 19.9 µM) | 4 (≈ 9.96 µM) | 4 (≈ 9.96 µM) | 4 (≈ 9.96 µM) | 8 (≈ 19.9 µM) | 4 (≈ 9.96 µM) | 8 (≈ 19.9 µM) | 4 (≈ 9.96 µM) | 0.5 (≈ 1.25 µM) | > 0.5 | 8 (≈ 19.9 µM) | 0.5 (≈ 1.25 µM) | 4 (≈ 9.96 µM) |  |  | 0.25 (≈ 0.623 µM) |  |  | 
